Measurements: ChEMBL document CHEMBL1144722 (J Nat Prod, 2008)
pIC50: −log10 of the molar value. The source made the active and inactive calls. The calls are words filed in the database; no cut-off is given here.

Assays:
Format in all cases: functional, cell-based
[1] = test system: Epithelial cell; assay: (§1) Antiproliferative activity against mouse +SA mammary epithelial cells after 4 days by MTT assay
Outline: (§2)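 Highly malignant +SA mouse mammary epithelial cells kept in serum-free medium with 10 ng/mL EGF and 10 µg/mL insulin as mitogens. Seeded at 5 × 10⁴ cells/well, 6 wells/group, and fed medium containing compound at 0.01–1000 µM, compared with vehicle controls. After 4 days of culture, viable cell number was read by MTT colorimetric assay.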

[2] = as §1; settings: Epithelial cell, 96 h; outline: as §2
[3] = test system: Epithelial cell; assay: Antiproliferative activity against mouse +SA mammary epithelial cells at 15 to 40 uM after 4 days by MTT assay; outline: as §2

CC(=O)O[C@H]1/C=C(\C)CC[C@@H]2OC(=N)S[C@@]2(C)CC[C@@H](C(C)C)/C=C/[C@@](C)(O)C1
Activity [1]: inactive

CC(=O)O[C@H]1/C=C(\C)CC/C=C(\C)[C@@H](O)C[C@@H](C(C)C)/C=C/[C@@](C)(O)C1
pIC50 [2]: 4.70
Activity [3]: Active

CC(=O)O[C@H]1/C=C(\C)CC/C=C(\C)[C@H](O)C[C@@H](C(C)C)/C=C/[C@@](C)(O)C1
pIC50 [2]: 4.52
Activity [3]: Active

C/C1=C/C(=O)C[C@](C)(O)/C=C/[C@H](C(C)C)CC/C(C)=C/CC1
Activity [3]: Active

CC(C)=CCC/C(C)=C/CC/C(C)=C/CC[C@]1(C)CCc2cc(O)cc(C)c2O1 [DELTA-TOCOTRIENOL]
pIC50 [2]: 5.15

CCNC(=O)O[C@H]1/C=C(\C)CC/C=C(\C)CC[C@@H](C(C)C)/C=C/[C@@](C)(O)C1
Activity [1]: inactive

C/C1=C\C(=O)C[C@](C)(O)/C=C/[C@H](C(C)C)CC/C(C)=C/CC1
Activity [3]: inactive

CC(=O)O[C@H]1/C=C(\C)CC[C@H](O)[C@@](C)(SC#N)CC[C@@H](C(C)C)/C=C/[C@@](C)(O)C1
Activity [1]: inactive

CC(=O)/C=C/C(CC/C(C)=C/CC/C(C)=C/C(C)=O)C(C)C (stereo not given) [SECOCEMBRANOID]
pIC50 [2]: 4.82
Activity [3]: Active

C/C1=C\[C@H](OC(=O)NCc2ccccc2)C[C@](C)(O)/C=C/[C@H](C(C)C)CC/C(C)=C/CC1
Activity [1]: inactive

C/C1=C\[C@H](OC(=O)NCCCl)C[C@](C)(O)/C=C/[C@H](C(C)C)CC/C(C)=C/CC1
Activity [1]: inactive

CC(=O)O[C@H]1/C=C(\C)CC/C=C(\C)CC[C@@H](C(C)C)/C=C/[C@@](C)(O)C1
Activity [1]: Active
